Test results from ChEMBL document CHEMBL3763088, “Design, synthesis, and biological evaluation of water-soluble amino acid prodrug conjugates derived from combretastatin, dihydronaphthalene, and benzosuberene-based parent vascular disrupting agents” (Bioorg Med Chem, 2016).
Values joined by “and” are separate entries in the source; they are usually repeats but may differ in a detail not shown here. Equal values may be shown once. Active and inactive are the calls of the source. The rule behind the calls is not given here.

Legend:
[1] = Cytotoxicity against human DU145 cells assessed as growth inhibition after 48 hrs by SRB assay; assay type: functional, DU-145
Method in brief: (§1)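 Cells kept at 37 °C, 5% CO2, up to passage 15. Plated at 7500 cells/well in DMEM with 5% FBS and 1% gentamycin, grown 24 h, then given 10-fold serial dilutions for 48 h. Fixed with 10% TCA (final), SRB-stained, read at 540 nm, normalized at 630 nm. GI50 is the concentration halving net protein staining versus controls, taken from optical density data.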

NCI-H460 = assay: Cytotoxicity against human NCI-H460 cells assessed as growth inhibition after 48 hrs by SRB assay; assay type: functional; method in brief: as §1
[2] = Cytotoxicity against human SKOV3 cells assessed as growth inhibition after 48 hrs by SRB assay; assay type: functional, SK-OV-3; method in brief: as §1
Tubulin = Tubulin (Bos taurus, UniProt Q6B856+Q862L2+Q862F3); assay: Inhibition of bovine brain tubulin polymerization preincubated for 15 mins by spectrophotometric analysis
Method in brief: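 Purified bovine brain tubulin, 1.0 mg/mL (10 μM), in 0.8 M monosodium glutamate pH 6.6 with 4% DMSO and varied compound. Temperature jumped from 0 to 30 °C; turbidity at 350 nm followed for 20 min.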

Leucine aminopeptidase [3] = molecular target: T1, Leucine aminopeptidase (Sus scrofa, UniProt Q29571); assay: Prodrug conversion assessed as porcine leucine aminopeptidase-mediated compound cleavage by HPLC analysis; assay type: ADME; settings: pig
T1 sequence (Q29571 whole entry): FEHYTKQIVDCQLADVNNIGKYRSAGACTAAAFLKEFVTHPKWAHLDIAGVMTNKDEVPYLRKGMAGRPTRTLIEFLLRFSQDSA
Method in brief: (§2)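 Porcine kidney microsomal LAP; units defined with 24 mM L-leucine p-nitroanilide in 50 mM sodium phosphate pH 7.2 at 37 °C. Enzyme preincubated in the same buffer at 37 °C, then substrate added. Aliquots were quenched with acetonitrile on ice, centrifuged and run on C18 HPLC (acetonitrile/water, 0.05% TFA, 1.0 mL/min, 22 °C, diode-array UV). Cleavage % from the parent/prodrug peak-area ratio; amounts from calibration curves.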

Leucine aminopeptidase [4] = molecular target: T1, Leucine aminopeptidase; assay: Prodrug conversion assessed as porcine leucine aminopeptidase-mediated compound cleavage after 24 hrs using 3.6 units of enzyme by HPLC analysis; assay type: ADME; settings: pig; method in brief: as §2
Tubulin (Bos taurus) [5] = molecular target: T2, Tubulin (Bos taurus) (UniProt Q6B856+Q862L2+Q862F3); assay: Displacement of [3H]colchicine from bovine brain tubulin at 1 uM after 10 mins by scintillation counting analysis
Method in brief: (§3)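 1.0 μM tubulin with 5.0 μM [3H]colchicine and inhibitor at 1.0 or 5.0 μM. Buffer: 5% DMSO, 1.0 M monosodium glutamate pH 6.6, 0.5 mg/mL BSA, 0.1 M glucose-1-phosphate, 1.0 mM MgCl2, 1.0 mM GTP. Incubated 10 min at 37 °C, stopped with ice-cold water, collected on DEAE-cellulose filters and scintillation counted. Corrected for filter binding without tubulin; % inhibition against no-inhibitor controls.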

Leucine aminopeptidase [6] = molecular target: T1, Leucine aminopeptidase; assay: Activity at porcine leucine aminopeptidase by HPLC analysis; assay type: ADME; settings: pig; method in brief: as §2
[7] = Retention time of the compound by HPLC analysis; assay type: physicochemical
Method in brief: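 Reversed-phase C18 HPLC (4.6 × 150 mm, 5 μm) at 25 °C with diode-array detection at 190–400 nm. Acetonitrile against water or 0.1% TFA/water. Gradient 10% to 100% acetonitrile over 40 min, or in method C 10% acetonitrile for 5 min then to 100% over 5–25 min, at 1.0 mL/min.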

Tubulin (Bos taurus) [8] = molecular target: T2, Tubulin (Bos taurus); assay: Displacement of [3H]colchicine from bovine brain tubulin at 5 uM after 10 mins by scintillation counting analysis; method in brief: as §3
HUVEC = assay: Antivascular activity in HUVEC cells assessed as disruption of capillary-like network of tubules formation at 0.1 uM by matrigel assay; assay type: functional, cell-based; settings: Homo sapiens
Method in brief: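 HUVECs (124,000 per well in M200 with growth factors) plated on Matrigel (9.5 mg/mL) that had been set for 60 min at 37 °C. Cells incubated 16 h at 37 °C to form tubule networks. Then treated at 0.01, 0.1 or 1.0 μM and photographed, 9 fields/well with 40x objective.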

MDA-MB-231 [9] = assay: Induction of tumor-specific vascular damage in luciferase expressing human MDA-MB-231 cells xenografted in SCID mouse assessed as reduction in light emission at 80 mg/kg at 4 hrs post dose by bioluminescence imaging assay (reference value: 22%); assay type: functional; settings: MDA-MB-231, 4 h
MDA-MB-231 [10] = assay: Induction of tumor-specific vascular damage in luciferase expressing human MDA-MB-231 cells xenografted in SCID mouse assessed as reduction in light emission at 80 mg/kg at 24 hrs post dose by bioluminescence imaging assay (reference value: 24%); assay type: functional; settings: MDA-MB-231, 24 h
MDA-MB-231 [11] = assay: Induction of tumor-specific vascular damage in luciferase expressing human MDA-MB-231 cells xenografted in SCID mouse assessed as reduction in light emission at 80 mg/kg at 2 hrs post dose by bioluminescence imaging assay relative to control; assay type: functional; settings: MDA-MB-231, 2 h

SMILES | GI50 ([1]; Homo sapiens, DU-145, 48 h) | GI50 (NCI-H460; Homo sapiens, NCI-H460, 48 h) | GI50 ([2]; Homo sapiens, SK-OV-3, 48 h) | GI50 [1] | GI50 (NCI-H460) | GI50 [2] | Drug metabolism (Leucine aminopeptidase [3]) | further results
COc1ccc2c(c1NC(=O)[C@@H](N)CO)CCCC=C2c1cc(OC)c(OC)c(OC)c1 | > 81300 nM | 45900 nM | 44900 nM | – | – | – | – | –
COc1ccc(/C=C\c2cc(OC)c(OC)c(OC)c2)cc1NC(=O)[C@@H](N)CO [OMBRABULIN] | – | – | – | 16.4 nM | 24.1 nM | 9.02 nM | 95% | IC50 (Tubulin): 14 µM
COc1ccc(/C=C\c2cc(OC)c(OC)c(OC)c2)cc1N | 3.3 nM | 4.49 nM | 4.45 nM | – | – | – | – | –
COc1ccc2c(c1NC(=O)[C@@H](N)CO)CCCC=C2c1cc(OC)c(OC)c(OC)c1.Cl | – | – | – | – | – | 47000 nM | < 10% | Drug metabolism (Leucine aminopeptidase [4]): < 10%
COc1ccc(/C=C\c2cc(OC)c(OC)c(OC)c2)cc1O [COMBRETASTATIN A4] | 6.02 nM | 5 nM | 5.06 nM | – | – | – | – | inhibition (Tubulin (Bos taurus) [5]): 84%
COc1ccc2c(c1NC(=O)CN)CCCC=C2c1cc(OC)c(OC)c(OC)c1 | 507 nM | 566 nM | 195 nM | – | – | – | – | –
COc1ccc2c(c1NC(=O)CN)CCCC=C2c1cc(OC)c(OC)c(OC)c1.Cl | – | – | – | 773 nM | 567 nM | 203 nM | 100% | Activity (Leucine aminopeptidase [6]): 0.12 µM/min
COc1ccc2c(c1NC(=O)[C@@H](N)CO)CCC=C2c1cc(OC)c(OC)c(OC)c1.Cl | – | – | – | 26000 nM | 18600 nM | 11600 nM | < 10% | Drug metabolism (Leucine aminopeptidase [4]): < 10%
COc1ccc2c(c1N)CCC=C2c1cc(OC)c(OC)c(OC)c1 | – | – | – | – | – | – | – | Retention_time [7]: 12.1 min
COc1ccc(/C=C/c2cc(OC)c(OC)c(OC)c2)c(NC(=O)[C@H](N)CO)c1.Cl | 4550 nM | 2240 nM | 2290 nM | – | – | – | 90% | –
COc1ccc(/C=C\c2cc(OC)c(OC)c(OC)c2)c(NC(=O)[C@@H](N)CO)c1.Cl | – | – | – | 48.4 nM | 31.7 nM | 51.6 nM | 62% | Activity (Leucine aminopeptidase [6]): 1.2 µM/min
COc1ccc(/C=C\c2cc(OC)c(OC)c(OC)c2)c(NC(=O)[C@@H](N)CO)c1NC(=O)[C@@H](N)CO | – | – | – | 33600 nM | 24400 nM | 25900 nM | metabolite_notdetected | –
COc1ccc(/C=C\c2cc(OC)c(OC)c(OC)c2)c(N)c1N | – | – | – | – | – | – | – | inhibition (Tubulin (Bos taurus) [5]): 55% and 46%; inhibition (Tubulin (Bos taurus) [8]): 87% and 86%; Activity (HUVEC): Active
COc1ccc(/C=C\c2cc(OC)c(OC)c(OC)c2)c(N)c1N.Cl | – | – | – | 205 nM | 124 nM | 22.8 nM | – | inhibition in vivo at 80 mg/kg (MDA-MB-231 [9]): 94%; inhibition in vivo at 80 mg/kg (MDA-MB-231 [10]): 79%; IC50 (Tubulin): 2.3 µM; inhibition in vivo at 80 mg/kg (MDA-MB-231 [11]): 95%
